Screening data as filed in PubChem BioAssay.
The entries come from a sample that favours hits as a whole.
Calb FLC: affects C. albicans growth with fluconazole; C. albicans CaCi-2 (fluconazole-resistant clinical isolate) + fluconazole, Alamar Blue growth, 48 h; growth inhibition, % (test concentration not listed); actives 0.57% (n = 300,000);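 active = growth inhibition above about 58% in most replicates, limit read from the data, passing the limit was not always enough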;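 note: all wells also contain fluconazole at 8 µg/ml as a sub-toxic cotreatment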
NLRP3 yeast inh: inhibitors of NALP3 inflammasome in yeast; Yeast reconstituted NLRP3/ASC/caspase-1, beta-gal luminescence, 24 h; inhibition, % at 10 µM; actives 0.39% (n = 330,000);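 active = inhibition of 50% or more; inactive = inhibition below 50%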
Lmaj promast: inhibitors of Leishmania major promastigote growth. actives 9% (n = 200,000). AID 1063. inhibition, % at 10 µM. Leishmania major promastigotes, resazurin fluorescence viability; in the data active = inhibition above about 50%;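 note: promastigotes grown with compound for 44 hours at 28 °C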
PolyA inhibitor: yeast polyadenylation inhibition | actives 0.02% (n = 300,000) | activity score, % at 12 µM | S. cerevisiae SKY197-pL101 polyadenylation reporter, beta-gal luminescence; efflux-impaired pdr1/pdr3 knockout yeast; score 100 = 6 SD above DMSO;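 active = lowest replicate activity score at least 50, where 100 means six control SD above control mean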;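 note: yeast exposed to compound for 9 h at 30 °C; higher score means more reporter readthrough which indicates perturbed polyadenylation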
NALP1 yeast inh: inhibitors of NALP1 inflammasome in yeast; inhibition, % at 10 µM; actives 0.61% (n = 280,000); S. cerevisiae NALP1/ASC/caspase-1 growth, X-gal OD620, 72 h; in the data active = inhibition mostly above about 24%, no sharp cut-off; inactive = mostly below about 32%
T cruzi inh: blocks replication of Trypanosoma cruzi; T. cruzi beta-gal in NIH3T3, luminescence, 90 h; inhibition, % (test concentration not listed); actives 1.4% (n = 300,000);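 active = mean inhibition across valid replicates above about 55%, limit read from the data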;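 note: signal also drops with host cell toxicity which is not excluded here; higher percent means less beta-gal luminescence so fewer parasites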
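assay system = mouse NIH/3T3 fibroblasts infected with β-gal-expressing T. cruzi Tulahuen C4 | input = 5,000 NIH/3T3 host cells per well | buffer or medium = DMEM plus 2% FBS | timing = 3 h host attachment, then at least 90 h co-culture | measured by = GalScreen luminescence, 60 min | evaluation = luminescence reflecting intracellular parasite burden, expressed as percent inhibition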
A number is an active result.

Results for CN1C(=O)N(C)C(=O)C(CCc2ccncc2)(Cc2ccc3c(c2)OCO3)C1=O ?
Calb FLC: inactive; NLRP3 yeast inh: inactive; Lmaj promast: 65; PolyA inhibitor: inactive; NALP1 yeast inh: inactive; T cruzi inh: inactive

How did CN1C2CCC1CC(OC(=O)c1ccc(Cl)cc1)C2 (stereo unspecified) do in these assays?
Calb FLC: inactive; NLRP3 yeast inh: inactive; Lmaj promast: 97; PolyA inhibitor: inactive; NALP1 yeast inh: inactive; T cruzi inh: inactive

What do the screens show for `O=C(COc1ccccc1)N1CCN(CC(O)COc2ccccc2)CC1` (stereo unspecified)?
Calb FLC: inactive; NLRP3 yeast inh: inactive; Lmaj promast: inactive; PolyA inhibitor: inactive; NALP1 yeast inh: inactive; T cruzi inh: inactive

Results for COc1ccc(C(O)c2ccccc2OP(=O)(N(C)C)N(C)C)cc1 (stereo unspecified) ?
Calb FLC: inactive; NLRP3 yeast inh: inactive; Lmaj promast: 66; PolyA inhibitor: inactive; NALP1 yeast inh: inactive; T cruzi inh: inactive

Results for Clc1ccc(NC2=NCCCS2)cc1Cl ?
Calb FLC: inactive; NLRP3 yeast inh: inactive; PolyA inhibitor: inactive; NALP1 yeast inh: inactive; T cruzi inh: 55

Results for COC(=O)C1=C(c2ccc(Cl)c(C(F)(F)F)c2)C[C@@H]2CC[C@H]1N2C(=O)NCc1cc(C)oc1C(F)(F)F ?
NLRP3 yeast inh: inactive

Results for Cn1ncnc2c(=O)n(C)c(=O)nc1-2 ?
Calb FLC: inactive; NLRP3 yeast inh: inactive; PolyA inhibitor: inactive; NALP1 yeast inh: inactive; T cruzi inh: 63

How did COC(=O)C1C(OC(=O)c2ccccc2)CC2CCC1N2C (stereo unspecified) do in these assays?
Calb FLC: inactive; NLRP3 yeast inh: inactive; Lmaj promast: inactive; PolyA inhibitor: inconclusive; NALP1 yeast inh: inactive; T cruzi inh: inactive

Results for CCOc1ccc(C(=O)OC2CC3CCC(C2)N3C)cc1 (stereo unspecified) ?
Calb FLC: inactive; NLRP3 yeast inh: inactive; Lmaj promast: 72; PolyA inhibitor: inactive; NALP1 yeast inh: inactive; T cruzi inh: inactive

How did CN1C2CCC1CC(OC(=O)c1ccc(Cl)cc1)(C(=O)O)C2 (stereo unspecified) do in these assays?
Calb FLC: inactive; NLRP3 yeast inh: inactive; Lmaj promast: inactive; PolyA inhibitor: inactive; NALP1 yeast inh: inactive; T cruzi inh: inactive

What do the screens show for `CC(=O)O[C@@]12CO[C@@H]1C[C@H](OC1OCC(O)C(O)C1O)[C@@]1(C)C(=O)[C@H](O)C3=C(C)[C@@H](OC(=O)[C@H](O)[C@@H](NC(=O)c4ccccc4)c4ccccc4)C[C@@](O)([C@@H](OC(=O)c4ccccc4)C12)C3(C)C` (stereo partly specified)?
Calb FLC: inactive; NLRP3 yeast inh: inactive; PolyA inhibitor: inactive; NALP1 yeast inh: inactive; T cruzi inh: inactive

Results for COC(=O)C1=C(c2ccc(-c3ccccc3)c(F)c2)C[C@@H]2CC[C@H]1N2C(=O)NCCOc1ccccc1Cl ?
NLRP3 yeast inh: inactive

What do the screens show for `C#CC1(OC(=O)c2ccccc2)CC(C)N(C)CC1C` (stereo unspecified)?
Calb FLC: inactive; NLRP3 yeast inh: inactive; PolyA inhibitor: inactive; NALP1 yeast inh: inactive; T cruzi inh: inactive

How did CN1CCC(O)(c2ccc(Cl)cc2)C(C(=O)c2ccc(Cl)cc2)C1 (stereo unspecified) do in these assays?
Calb FLC: inactive; NLRP3 yeast inh: inactive; Lmaj promast: 86; PolyA inhibitor: inactive; NALP1 yeast inh: inactive; T cruzi inh: inactive

How did O=C(/C=C/c1ccccc1)NC(=S)N1C[C@H]2C[C@H](C1)c1cccc(=O)n1C2 do in these assays?
Calb FLC: inactive; NLRP3 yeast inh: inactive; PolyA inhibitor: inactive; NALP1 yeast inh: inactive; T cruzi inh: inactive

How did COc1ccc(OCC(=O)N2CCN(C/C=C/c3ccccc3)CC2)cc1 do in these assays?
Calb FLC: inactive; NLRP3 yeast inh: inactive; Lmaj promast: 73; PolyA inhibitor: inactive; NALP1 yeast inh: inactive; T cruzi inh: inactive

What do the screens show for `O=C1NC(=O)N(c2cccc(Br)c2)C(=O)/C1=C/c1ccsc1`?
Calb FLC: inactive; NLRP3 yeast inh: inactive; Lmaj promast: inactive; PolyA inhibitor: inactive; NALP1 yeast inh: inactive; T cruzi inh: inactive

What do the screens show for `C=CCN1C(=O)/C(=C/c2cc(C)n(-c3ccccn3)c2C)C(=O)NC1=S`?
Calb FLC: inactive; NLRP3 yeast inh: inactive; Lmaj promast: 95.8; PolyA inhibitor: inactive; NALP1 yeast inh: inactive; T cruzi inh: inactive

How did O=C(O)c1c[nH]c2ccc(S(=O)(=O)N(CCCl)CCCl)cc12 do in these assays?
Calb FLC: inactive; NLRP3 yeast inh: inactive; Lmaj promast: inactive; PolyA inhibitor: inactive; NALP1 yeast inh: 40; T cruzi inh: inactive

How did CCCCn1c(=O)c(C(=O)Nc2ccsc2C(=O)OC)c(O)c2ccccc21 do in these assays?
Calb FLC: inactive; NLRP3 yeast inh: inactive; Lmaj promast: 53; PolyA inhibitor: inactive; NALP1 yeast inh: inactive; T cruzi inh: inactive

What do the screens show for `CCOC(=O)C1CCN(/C=C2\C(=O)NC(=S)N(CC)C2=O)CC1`?
Calb FLC: inactive; NLRP3 yeast inh: inactive; Lmaj promast: 75.9; PolyA inhibitor: inactive; NALP1 yeast inh: inactive; T cruzi inh: inactive

What do the screens show for `O=C(CN1C2CCC1CC(O)(c1cccnc1)C2)Nc1ccc2c(c1)OCO2` (stereo unspecified)?
Calb FLC: inactive; NLRP3 yeast inh: inactive; Lmaj promast: 90; PolyA inhibitor: inactive; NALP1 yeast inh: inactive; T cruzi inh: inactive

Results for CC/C(=C\C=C\[C@@H]1C=C[C@@H]2CCC[C@H]2[C@@H]1C(=O)c1ccc[nH]1)[C@@H]1O[C@@H]([C@@H](C)C(=O)O)CC[C@@H]1C ?
Calb FLC: inactive; NLRP3 yeast inh: inactive; Lmaj promast: inactive; PolyA inhibitor: inactive; NALP1 yeast inh: inactive; T cruzi inh: 65.1

How did Cc1ccnc(-n2c(C)nc3ccccc3c2=O)c1 do in these assays?
Calb FLC: inactive; NLRP3 yeast inh: inactive; Lmaj promast: inactive; PolyA inhibitor: inactive; NALP1 yeast inh: inactive; T cruzi inh: inactive

How did Cc1ccc(N=C(N(C)C)P(=O)(N(C)C)N(C)C)cc1 do in these assays?
Calb FLC: inactive; NLRP3 yeast inh: inactive; Lmaj promast: inactive; PolyA inhibitor: inactive; NALP1 yeast inh: 24; T cruzi inh: inactive

What do the screens show for `Cc1ccc(C2(O)CC(C)N(C)CC2C)cc1` (stereo unspecified)?
Calb FLC: inactive; NLRP3 yeast inh: inactive; Lmaj promast: 87.7; PolyA inhibitor: inactive; NALP1 yeast inh: inactive; T cruzi inh: inactive

Results for COc1cc(C2SCC(=O)Nc3c2c(C)nn3-c2ccccc2)cc(OC)c1OC (stereo unspecified) ?
Calb FLC: inactive; NLRP3 yeast inh: inactive; Lmaj promast: 91; PolyA inhibitor: inactive; NALP1 yeast inh: inactive; T cruzi inh: inactive

Results for CC(=O)OC1(c2ccccc2)CC(C(C)(C)C)CN(C(C)(C)C)C1 (stereo unspecified) ?
Calb FLC: inactive; NLRP3 yeast inh: inactive; Lmaj promast: inactive; PolyA inhibitor: inactive; NALP1 yeast inh: inactive; T cruzi inh: inactive

How did O=C1CN=C(c2ccc(Cl)cc2)c2oc3ccccc3c2N1 do in these assays?
Calb FLC: inactive; NLRP3 yeast inh: inactive; PolyA inhibitor: inactive; T cruzi inh: inactive

What do the screens show for `CCC1(OC(=O)c2ccccc2)CC(C)N(C)CC1C` (stereo unspecified)?
Calb FLC: inactive; NLRP3 yeast inh: inactive; PolyA inhibitor: inactive; NALP1 yeast inh: inactive; T cruzi inh: inactive

What do the screens show for `CC(=O)OC1C2CCC1C(N1CCCC1)CC2` (stereo unspecified)?
Calb FLC: inactive; NLRP3 yeast inh: inactive; Lmaj promast: inactive; PolyA inhibitor: inactive; NALP1 yeast inh: inactive; T cruzi inh: inactive
